Test results: ChEMBL document CHEMBL3612036, “Design, Synthesis, and Cardioprotective Effects of N-Mercapto-Based Hydrogen Sulfide Donors” (J Med Chem, 2015)
Active and inactive are the calls of the source. The calls are words filed in the database; no cut-off is given here.

Legend:
[1] = […] peak time for H2S release in pH 7.4 PBS buffer containing 10% THF incubated for 2 hrs at room temperature in presence of cysteine by methylene blue based UV-Vis spectrometry; format: physicochemical; conditions: pH 7.4, 2 h
Method in brief: (§1)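 Donor (30 mM THF stock; 0.1 mM final) was added to PBS (pH 7.4, 50 mM)/THF 9:1 containing the stated thiol, at room temperature for 2 h. 1.0 mL aliquots were taken periodically into methylene blue cocktail (zinc acetate, N,N-dimethyl-p-phenylenediamine in HCl, FeCl3 in HCl) and reacted 15 min. Absorbance was read at 670 nm and H2S quantified against a Na2S calibration curve; peak concentration and peak time were recorded.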

[2] = […] peak time for H2S release in pH 7.4 PBS buffer containing 10% THF incubated for 2 hrs at room temperature in presence of 1 mM GSH by methylene blue based UV-Vis spectrometry; format: physicochemical; conditions: pH 7.4, 2 h; method in brief: as §1
[3] = GSH-induced H2S release assessed as peak H2S level in pH 7.4 PBS buffer containing 10% THF incubated for 2 hrs at room temperature in presence of cysteine by methylene blue based UV-Vis spectrometry; format: physicochemical; conditions: pH 7.4, 2 h; method in brief: as §1
[4] = GSH-induced H2S release assessed as peak H2S level in pH 7.4 PBS buffer containing 10% THF incubated for 2 hrs at room temperature in presence of 1 mM GSH by methylene blue based UV-Vis spectrometry; format: physicochemical; conditions: pH 7.4, 2 h; method in brief: as §1
H9c2 [5] = experiment: Cytotoxicity against rat H9c2 cells assessed as reduction in cell viability at <40 uM incubated for 1 hr by CCK8 assay; format: cell-based; conditions: h9c2, 1 h
Method in brief: (§2)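 H9c2 cells (high-glucose DMEM, 10% FBS, 37 °C, 5% CO2) were exposed 1 h to donor over 20–160 μM, either alone or with 480 μM cysteine, then washed twice with PBS. Viability was measured by CCK-8 (1:10 dilution, 3 h at 37 °C, absorbance 450 nm). The mean OD of 4 wells was expressed as % of control, in triplicate.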

H9c2 [6] = experiment: Cytotoxicity against rat H9c2 cells assessed as reduction in cell viability at >80 uM incubated for 1 hr by CCK8 assay; format: cell-based; conditions: h9c2, 1 h; method in brief: as §2
H9c2 [7] = experiment: Cytotoxicity against rat H9c2 cells assessed as reduction in cell viability at 160 uM in presence of 480 uM cysteine incubated for 1 hr by CCK8 assay; format: cell-based; conditions: h9c2, 1 h; method in brief: as §2
H9c2 [8] = experiment: Cytoprotective activity against H2O2-induced cell damage in rat H9c2 cells at 160 uM pre-incubated for 1 hr before H2O2 challenge for 5 hrs in presence of 480 uM cysteine by LDH release assay; format: functional, cell-based
Method in brief: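 H9c2 cells at about 70% confluence were preconditioned 1 h with donor plus cysteine (480 μM), then treated with H2O2 (400 μM) for 5 h. Extracellular LDH was measured in supernatant; intracellular LDH in lysate made with 2% Triton X-100 in DMEM. Kit reaction ran 10 min at room temperature, read at 490/600 nm. % release = extracellular/(extracellular+intracellular). Run 4 times.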

H9c2 [9] = experiment: Cytoprotective activity against H2O2-induced cell damage in rat H9c2 cells assessed as reduction in mitochondrial membrane potential loss at 160 uM pre-incubated for 1 hr before H2O2 challenge for 5 hrs in presence of 480 uM cysteine by Rh123 dye based fluorescent microscopy; format: functional
Method in brief: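 H9c2 cells were grown in high-glucose DMEM with 10% FBS at 37 °C, 5% CO2. They were pretreated 1 h with donor plus cysteine (480 μM), then given H2O2 (400 μM) for 5 h. Rh123 (10 mg/L) was added for 15 min at 37 °C. Fluorescence microscopy gave mean Rh123 intensity from four random fields.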

Mus musculus [10] = experiment: Cardioprotective activity in C57BL6/J mouse model of myocardial ischemia/reperfusion assessed as reduction in infarct size per area-at-risk dosed through direct intracardiac injection at time of reperfusion by TTC staining method; format: functional, organism-based; conditions: Myocardium
Method in brief: (§3)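 Male C57BL/6J mice, 10–12 weeks old, anesthetised with pentobarbital (50 mg/kg) plus ketamine (60 mg/kg). Left coronary artery occluded with PE-10 tubing for 45 min. Single intracardiac injection at reperfusion; vehicle 0.5% v/v THF in sterile saline. Reperfusion lasted 24 h, then area-at-risk and infarct measured by Evans blue/TTC staining. n = 6–17 per group.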

Mus musculus [11] = experiment: Cardioprotective activity in C57BL6/J mouse model of myocardial ischemia/reperfusion assessed as reduction in infarct size per area-at-risk at 100 ug/kg dosed through direct intracardiac injection at time of reperfusion by TTC staining method; format: functional; conditions: Myocardium; method in brief: as §3
Mus musculus [12] = experiment: Cardioprotective activity in C57BL6/J mouse model of myocardial ischemia/reperfusion assessed as reduction in infarct size per area-at-risk at 50 ug/kg dosed through direct intracardiac injection at time of reperfusion by TTC staining method; format: functional; conditions: Myocardium; method in brief: as §3
Mus musculus [13] = experiment: Cardioprotective activity in C57BL6/J mouse model of myocardial ischemia/reperfusion assessed as reduction in circulating cardiac troponin-1 level at 50 ug/kg dosed through direct intracardiac injection at time of reperfusion; format: functional, organism-based; conditions: Heart
Method in brief: (§4)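 Male C57BL/6J mice, 10–12 weeks old, were anesthetized with pentobarbital (50 mg/kg) plus ketamine (60 mg/kg). The left coronary artery was occluded for 45 min. At reperfusion, donor was injected intracardiac: dissolved in THF, diluted in sterile saline to 0.05 or 0.1 mg/mL, final 0.5% v/v THF. Vehicle was 0.5% THF in saline. Tail-vein blood was drawn at 4 h reperfusion for troponin I.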

Mus musculus [14] = experiment: Cardioprotective activity in C57BL6/J mouse model of myocardial ischemia/reperfusion assessed as reduction in circulating cardiac troponin-1 level at 100 ug/kg dosed through direct intracardiac injection at time of reperfusion; format: functional, organism-based; conditions: Heart; method in brief: as §4
Mus musculus [15] = experiment: Effect on area-at-risk per left ventricle in C57BL6/J mouse model of myocardial ischemia/reperfusion at 50 and 100 ug/kg dosed through direct intracardiac injection at time of reperfusion by TTC staining method; format: organism-based, Heart left ventricle; conditions: in vivo, 0.1 mg/kg; method in brief: as §3

## O=C(NSC(=O)c1ccc(F)cc1)c1ccccc1
[1]
  Time: 50 min
[2]
  Time: 55 min
[3]
  Activity: 39.5 µM
[4]
  Activity: 40.6 µM
H9c2 [5]
  Activity: Non-toxic
H9c2 [6]
  Activity: Toxic
H9c2 [7]
  Activity: Non-toxic
H9c2 [8]
  Activity: Active
H9c2 [9]
  Activity: Active
Mus musculus [10]
  inhibition: Dose-dependent effect
Mus musculus [11]
  inhibition in vivo at 0.1 mg/kg: 50%
Mus musculus [12]
  inhibition in vivo at 0.05 mg/kg: 50%
Mus musculus [13]
  inhibition: Active
Mus musculus [14]
  inhibition: Active
Mus musculus [15]
  Activity: Non-toxic
